Screens: PubChem BioAssay, The Scripps Research Institute Molecular Screening Center
CHRM5 agonist: CHRM5 agonism in calcium assay. CHO-K1 hM5 cells, Fluo-8 calcium fluorescence; 0% DMSO wells, 100% maximal acetylcholine response. activation, % at 3 µM. hit rate 0.19% among 360,000. AID 624037;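 active = activation above the run's mean over test compounds plus 3 SD, cut at about 23% in these data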;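 note: signal is peak over basal fluorescence ratio across the kinetic read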
M4 ag: agonists of human muscarinic M4 receptor (CHRM4). CHO-K1 hM4/Gqi5, Fluo-8 calcium fluorescence; vehicle 0%, full acetylcholine response 100%. activation, % at 3 µM. hit rate 0.14% among 360,000. AID 624127. P08173;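 active = activation above the run mean over all test wells plus 3 SD, cut at about 32% in these data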;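 note: peak over basal fluorescence ratio per well then scaled between controls; 0% = DMSO wells and 100% = acetylcholine at EC100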
Target sequence (P08173 whole entry, looked up): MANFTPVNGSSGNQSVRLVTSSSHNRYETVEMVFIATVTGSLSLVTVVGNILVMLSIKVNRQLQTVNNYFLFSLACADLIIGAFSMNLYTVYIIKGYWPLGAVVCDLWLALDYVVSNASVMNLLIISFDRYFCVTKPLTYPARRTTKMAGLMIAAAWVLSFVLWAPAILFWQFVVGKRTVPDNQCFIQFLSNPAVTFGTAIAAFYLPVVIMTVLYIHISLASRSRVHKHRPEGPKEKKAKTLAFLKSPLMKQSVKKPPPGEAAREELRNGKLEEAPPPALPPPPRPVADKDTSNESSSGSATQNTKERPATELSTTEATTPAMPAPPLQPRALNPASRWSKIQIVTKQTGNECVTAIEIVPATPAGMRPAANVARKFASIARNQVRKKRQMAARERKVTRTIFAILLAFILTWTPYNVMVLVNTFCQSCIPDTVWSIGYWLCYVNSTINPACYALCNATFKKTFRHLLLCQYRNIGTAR
M5 antag: antagonists of human muscarinic M5 receptor (CHRM5) | hit rate 0.59% among 360,000 | inhibition, % at 3 µM | AID 624040 | P08912 | CHO-hM5 cells, Fluo-8 calcium fluorescence, ACh EC80;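 active = inhibition above a per-plate cutoff, the mean of that plate's test compounds plus 3 SD, cut at about 27% in these data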;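 note: 0% = acetylcholine EC80 with DMSO and 100% = DMSO without agonist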
CHRM4 PAM: CHRM4 positive allosteric modulation | P08173 | CHO-K1 hM4/Gqi5, Fluo-8 calcium fluorescence, ACh EC20; 0% = ACh EC20, 100% = maximal ACh | activation, % at 3 µM | hit rate 0.4% among 360,000;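 active = activation above its plate's cutoff, the mean activation of sample wells plus 3 SD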
M4 antag: blocks acetylcholine activation of human M4 receptor; P08173; CHO-hM4 cells, ACh EC80, Fluo-8 calcium fluorescence; inhibition, % at 3 µM; hit rate 0.73% among 360,000; AID 624125;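 active = inhibition above its plate's cutoff, the mean inhibition of sample wells plus 3 SD, cut at about 27% in these data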;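 note: 0% = acetylcholine EC80 with DMSO and 100% = DMSO without agonist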
CHRM5 PAM: positive allosteric modulators of human muscarinic M5 receptor | CHO-K1 hM5, Fluo-8 calcium, ACh EC20 PAM; 0% = ACh EC20, 100% = ACh EC100 | P08912 | AID 624038 | hit rate 0.3% among 360,000 | activation, % at 3 µM;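 active = activation above the run cutoff, the mean activation of all test compounds plus 3 SD, cut at about 18% in these data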
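system = human M5 receptor in CHO-K1 cells | compound = one concentration, 3 µM final (nominal) | schedule = Post-acetylcholine fluorescence recording 140 s | signal = Fluo-8 calcium dye fluorescence, kinetic read | benchmarks = low control EC20 acetylcholine (0%), high control EC100 acetylcholine (100%) | repeats = singlicate, one well per test compound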
* hit, by the source's call. Compounds with a hit are over-represented: about 1.9% of the library has one in this group of screens.

SMILES | CHRM5 agonist | M4 ag | M5 antag | CHRM4 PAM | M4 antag | CHRM5 PAM
CCOC(=O)C1=C(C)N(c2ccc(Cl)cc2)C(=O)NC1c1cccc([N+](=O)[O-])c1 (stereo not drawn) | -3 | 0 | 7 | -2 | 0 | -7
COc1cc(C)ccc1OCCCCN1CC(C)OC(C)C1 (stereo not drawn) | -2 | 0 | 1 | -7 | 3 | -3
Cc1ccc(O)c(C2=NNC(c3ccc(Cl)cc3)C2)c1 (stereo not drawn) | 14 | 8 | 51* | 1 | 2 | 21*
CC(Cc1cccs1)NC(=O)Nc1ccc([N+](=O)[O-])cc1 (stereo not drawn) | 3 | 11 | 30* | -11 | 2 | -14
Cc1ccccc1SCC(=O)NNC(=O)c1ccncc1 | 1 | 0 | 1 | 3 | -8 | -1
CN(C)S(=O)(=O)c1ccc(C(=O)OCC(=O)Nc2cccnc2Cl)cc1 | 5 | 3 | 13 | 6 | -9 | 2
CCOC(=O)C1CCCN(C(=O)Cc2c(C(=O)O)[nH]c3ccccc23)C1 (stereo not drawn) | 38* | 1 | -9 | -7 | 9 | -6
COc1cc(CNCc2ccccn2)ccc1OCc1ccc(Cl)cc1Cl | -2 | 23 | 11 | -21 | 33* | -6
Cc1[nH]c2ccccc2c1/C=N/Nc1ccc([N+](=O)[O-])cc1 | 15 | 16 | 31* | -7 | 13 | -9
CCOC(=O)CC1CCCCN1C(=O)c1cc(COc2cccc3cnccc23)on1 (stereo not drawn) | 10 | 32* | 40* | -13 | 55* | -15
Cc1ccccc1Cc1c(C)nc2nc(SCC(=O)NCCCN3CCCC3)nn2c1C | -8 | 1 | 24 | -21 | 24 | -12
COc1cc(C#Cc2c(-c3cncn3C)n(C)c3ccc(-c4cnc(N5CCOCC5)nc4)cc23)cc(OC)c1 | 2 | 2 | 6 | 21 | -4 | -3
Nc1ccc2nc3c(=O)n(CCc4ccccc4)c(=O)[nH]c3nc2c1 | 165* | 45* | 33* | -18 | 18 | -31
CCOC(=O)C1CCCN(C(=O)c2ccc(C(F)(F)F)nc2C)CC1 (stereo not drawn) | 2 | 1 | 1 | 4 | 2 | -2
CC(=O)CC(=O)Nc1ccc(Nc2ccccc2)cc1 | 0 | 2 | -1 | -12 | 30* | -2
O=C(O)c1ccccc1C(=O)c1ccc(N2CCCC2)c([N+](=O)[O-])c1 | -2 | 1 | -10 | 6 | -6 | 4
COc1ccc(-c2cc(C(=O)N3CCN(c4ccccc4F)CC3)c3ccccc3n2)c(OC)c1 | -3 | 18 | 36* | -3 | 20 | -10
Cc1nc(C)c(-c2csc(Nc3ccccn3)n2)s1 | 5 | 3 | 10 | -2 | -4 | -5
COc1ccc(CN(C(=O)CSc2nnc(-c3ccc(F)cc3)o2)c2ccc(F)cc2)cc1 | 3 | 2 | 6 | 6 | 1 | -3
O=C(CN1c2cccc3cccc(c23)S1(=O)=O)NCc1ccc(Cl)cc1 | -5 | 5 | -3 | -1 | -6 | -5
COc1ccc(Cl)cc1NS(=O)(=O)c1cccc(C(=O)NC2CCN(Cc3ccccc3)CC2)c1 | 0 | 8 | 19 | -14 | 32* | -5
CC(=O)c1cccc(CN2CCN(C3CCCC3)C(CCO)C2)c1 (stereo not drawn) | -7 | 0 | 9 | -17 | 8 | -1
Cc1cccc(N2C(=O)c3cccc4cccc(c34)C2=O)c1 | 1 | 1 | 5 | 2 | -3 | 1
O=C(CNc1cccc(S(=O)(=O)N2CCCC2)c1)Nc1ccc(F)c(F)c1 | 6 | 14 | 10 | 20* | -17 | -10
COc1ccccc1OCCCCN1CCN(C(c2ccccc2)c2ccccc2)CC1 | -7 | 1 | 22 | -38 | 63* | -20
O=C(CS(=O)(=O)c1ccccc1)Nc1ccccn1 | -1 | 1 | -7 | 1 | -12 | -4
COC(=O)c1ccccc1NC(=O)CSc1nncn1-c1ccccn1 | 0 | 0 | -7 | -3 | -1 | 3
COC(=O)c1c(NC(=O)c2ccccc2)sc2c1CC(C)(C)NC2(C)C | 0 | 1 | 0 | -3 | 0 | -8
CN(C)c1nc(OCCOC(=O)c2ccccc2)nc(N(C)C)n1 | 26* | 0 | -6 | 1 | 2 | -5
